{
  "source": "paper PMC5161665",
  "about": "(Nature, 2016)",
  "key": {"[1]": {"tested_on": "T. cruzi epimastigotes", "assay": "microbe, parasite or virus in culture", "assay_type": "cell-based, Trypanosoma cruzi", "conditions": "for inhibition of T. cruzi epimastigote proliferation, potency: wild type epimastigotes"}, "[2]": {"tested_on": "ubiquitylated proteins in T. cruzi epimastigotes", "assay": "Accumulation of ubiquitylated proteins in T. cruzi epimastigotes", "assay_type": "cell-based", "conditions": "Trypanosoma cruzi, read-out: ubiquitylation EC50, T. cruzi epimastigotes", "outline": "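T. cruzi epimastigotes were seeded at 1 × 10^7 cells/well in LIT medium and exposed to DMSO (0.2%) or a range of test compound concentrations for 2–12 h at 27 °C. Cells were pelleted, washed twice in PBS, and lysed for 20 min on ice in Tris pH 7.4/NaCl/1% CHAPS buffer with protease inhibitors and N-ethylmaleimide. Lysates were cleared at 21,000 g, 30 min, 4 °C.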"}, "[3]": {"target": "T1, PSMB4^I29M T. cruzi proteasome (Trypanosoma cruzi, UniProt Q4CU77+Q4D8U7, I29M)", "T1 sequence (Q4CU77 1-206 I29M)": "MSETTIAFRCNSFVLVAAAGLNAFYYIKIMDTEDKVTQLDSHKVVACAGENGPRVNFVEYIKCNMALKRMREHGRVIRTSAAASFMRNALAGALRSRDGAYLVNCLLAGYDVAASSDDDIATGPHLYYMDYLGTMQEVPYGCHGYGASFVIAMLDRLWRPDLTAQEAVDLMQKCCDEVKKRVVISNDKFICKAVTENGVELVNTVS", "T1 sequence (Q4D8U7 111-311)": "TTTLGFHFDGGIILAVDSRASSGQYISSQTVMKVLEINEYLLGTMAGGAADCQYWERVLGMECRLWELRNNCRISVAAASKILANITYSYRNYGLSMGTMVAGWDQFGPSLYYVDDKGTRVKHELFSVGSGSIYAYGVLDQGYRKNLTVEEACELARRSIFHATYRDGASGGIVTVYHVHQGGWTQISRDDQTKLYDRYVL", "assay": "Proteasome proteolytic activities, PSMB4^I29M T. cruzi proteasome", "assay_type": "biochemical", "conditions": "mean ± s.e.m., n=3"}, "[4]": {"tested_on": "T. brucei (GVR35-VSL2)", "assay": "Mouse model of stage II HAT", "assay_type": "in vivo, Trypanosoma brucei", "conditions": "single ip dose 40 mg/kg"}},
  "note": "Peptide text beside a SMILES is read from it. * marks the point of attachment. Cbz = O=C(OCc1ccccc1)*",
  "data": [
    {"smiles": "CC(C)C[C@@H](C=O)NC(=O)[C@H](CC(C)C)NC(=O)[C@H](CC(C)C)NC(=O)OCc1ccccc1", "note": "[MG132] (Cbz-Leu-Leu-Leu-aldehyde)", "values": [
      {"measurement": "inhibition of T. cruzi epimastigote proliferation, potency", "setting": "[1]", "result": "sub-micromolar potency"}
    ]},
    {"smiles": "CC(C)C[C@H](NC(=O)[C@H](Cc1ccccc1)NC(=O)c1cnccn1)B(O)O", "note": "[bortezomib]", "values": [
      {"measurement": "EC50", "setting": "[2]", "result": 62, "unit": "nM"},
      {"measurement": "IC50", "setting": "[3]; IC50 caspase, caspase-like activity", "result": "540 ± 12", "unit": "nM"},
      {"measurement": "IC50", "setting": "[3]; IC50 chymotrypsin, chymotrypsin-like activity", "result": "260 ± 40", "unit": "nM"},
      {"measurement": "IC50", "setting": "[3]; IC50 trypsin, trypsin-like activity", "result": "1600 ± 58", "unit": "nM"},
      {"measurement": "EC50", "setting": "[1]; Trypanosoma cruzi, read-out: growth inhibition EC50 on T. cruzi epimastigotes", "result": 160, "unit": "nM"},
      {"measurement": "inhibition of T. cruzi epimastigote proliferation, potency", "setting": "[1]", "result": "sub-micromolar potency"}
    ]},
    {"smiles": "CC(=O)NCC(=O)O.CC(=O)NCC(=O)O.N=C(N)c1ccc(N=NNc2ccc(C(=N)N)cc2)cc1", "note": "[diminazene aceturate]", "values": [
      {"measurement": "parasite clearance / recrudescence", "setting": "[4]", "result": "did not prevent parasite recrudescence 21 days later"},
      {"measurement": "parasites in the brain", "setting": "[4]; ex vivo brain imaging", "result": "parasites were clearly detected in the brains"}
    ]}
  ]
}
